Source: ChEMBL document CHEMBL1141541, “The discovery of (R)-2-(sec-butylamino)-N-(2-methyl-5-(methylcarbamoyl)phenyl) thiazole-5-carboxamide (BMS-640994)-A potent and efficacious p38alpha MAP kinase inhibitor” (Bioorg Med Chem Lett, 2008)
Values after ≈ are worked out from the molar mass of the structure shown. Blank lines part the entries; values can stand above or below the compound they belong to. Active and inactive are the calls of the source. No cut-off for these calls is given here.

Assays:
[1] = biological target: Mitogen-activated protein kinase 14 (Homo sapiens, UniProt Q16539)
[2] = tested on: PBMC; assay: Inhibition of LPS-induced TNFalpha biosynthesis in human PBMC; type: functional, cell-based
How it was run: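 PBMCs isolated from human whole blood by Ficoll–Hypaque density gradient centrifugation, resuspended at 5 · 10⁶/mL in RPMI with 10% fetal bovine serum. Cells preincubated with compound (0.2% DMSO) 5 min at RT, then LPS added (200 ng/mL stock), 6 h at 37 °C. Medium TNFα measured by ELISA; IC₅₀ from linear regression. Duplicate typical.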

[3] = biological target: Tyrosine-protein kinase Lck (Homo sapiens, UniProt P06239); assay: Inhibition of Lck
[4] = Oral bioavailability in rat at 10 mg/kg; type: ADME, organism-based; conditions: in vivo
How it was run: (§1)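 Rat pharmacokinetics: iv dose 1 mg/kg and po dose 10 mg/kg, vehicle PEG300, n = 3 animals.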

[5] = Cmax in rat at 10 mg/kg, po; type: ADME, organism-based; design: dose 10 mg/kg, route oral; conditions: in vivo
How it was run: as §1

[6] = AUC (0 to 24hrs) in rat at 10 mg/kg, po; type: ADME, organism-based; design: time < 24 hr, dose 10 mg/kg, route oral; conditions: plasma
[7] = Half life in rat at 1 mg/kg, iv; type: ADME, organism-based; design: dose 1 mg/kg, route intravenous; conditions: in vivo
How it was run: as §1

[8] = tested on: Blood; assay: Inhibition of LPS-induced IL1-beta production in human whole blood; type: functional, tissue-based
[9] = Drug level in rat at 10 mg/kg, po after 24 hrs; type: ADME, organism-based; design: dose 10 mg/kg, route oral; conditions: in vivo, read-out: Drug uptake
How it was run: as §1

[10] = tested on: Rattus norvegicus; assay: Inhibition of disease progression in rat adjuvant-induced arthritis model assessed as paw swelling at 0.3 mg/kg, po qd; type: functional
How it was run: (§2)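 Rat adjuvant-induced arthritis, compound given orally once daily; disease progression read as paw swelling over study days 10–21 versus vehicle; Student's t-test.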

[11] = Clearance in rat at 1 mg/kg, iv; type: ADME, organism-based; design: dose 1 mg/kg, route intravenous; conditions: in vivo
How it was run: as §1

[12] = tested on: Mus musculus; assay: Inhibition of LPS-induced TNFalpha production in mouse at 5 mg/kg, po administered 24 hrs before LPS challenge relative to control
[13] = biological target: Cytochrome P450 2C9 (Homo sapiens, UniProt P11712); assay: Inhibition of CYP2C9; type: ADME
[14] = tested on: Liver; assay: Metabolic stability in mouse liver microsomes; type: ADME, Microsome
[15] = biological target: Cytochrome P450 3A4 (Homo sapiens, UniProt P08684); assay: Inhibition of CYP3A4; type: ADME
[16] = tested on: PBMC; assay: Inhibition of LPS-induced IL1-beta production in human PBMC; type: functional, cell-based
[17] = Drug level in rat serum at 3 mg/kg after 18 hrs; type: ADME, organism-based; design: dose 3 mg/kg; conditions: read-out: Drug uptake
How it was run: (§3)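 Terminal serum concentrations in adjuvant-arthritis rats taken 18 h after the final once-daily oral dose.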

[18] = biological target: hERG (KCNH2) (Homo sapiens, UniProt Q12809); assay: Inhibition of human ERG at 30 uM by patch clamp assay
[19] = Permeability across human Caco-2 cells; type: ADME, cell-based; conditions: read-out: permeability
[20] = biological target: T1, Cytochrome P450 1A2 (Homo sapiens, UniProt P05177); assay: Inhibition of CYP1A2; type: ADME
T1 sequence (P05177 whole entry): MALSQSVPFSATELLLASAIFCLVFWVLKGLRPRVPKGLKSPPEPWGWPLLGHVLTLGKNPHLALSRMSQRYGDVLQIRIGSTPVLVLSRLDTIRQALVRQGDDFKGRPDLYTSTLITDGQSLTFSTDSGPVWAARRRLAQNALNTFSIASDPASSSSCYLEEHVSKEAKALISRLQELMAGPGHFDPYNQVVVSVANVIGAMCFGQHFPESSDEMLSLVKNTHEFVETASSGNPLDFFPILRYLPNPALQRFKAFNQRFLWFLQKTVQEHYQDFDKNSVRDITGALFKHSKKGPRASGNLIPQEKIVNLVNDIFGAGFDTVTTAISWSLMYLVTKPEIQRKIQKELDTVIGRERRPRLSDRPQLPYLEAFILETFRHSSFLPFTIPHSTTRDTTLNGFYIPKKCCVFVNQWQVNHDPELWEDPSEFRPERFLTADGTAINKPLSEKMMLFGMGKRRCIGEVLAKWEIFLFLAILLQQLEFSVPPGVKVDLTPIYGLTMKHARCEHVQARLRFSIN

[21] = tested on: Rattus norvegicus; assay: Inhibition of disease progression in rat adjuvant-induced arthritis model assessed as paw swelling at 1 mg/kg, po qd; type: functional, organism-based; design: dose 1 mg/kg
How it was run: as §2

[22] = Drug level in rat serum at 1 mg/kg after 18 hrs; type: ADME, organism-based; design: dose 1 mg/kg; conditions: read-out: Drug uptake
How it was run: as §3

[23] = Volume of distribution at steady state in rat at 1 mg/kg, iv; type: ADME, organism-based; design: dose 1 mg/kg, route intravenous; conditions: in vivo, read-out: Vdss
How it was run: as §1

[24] = tested on: Blood; assay: Inhibition of LPS-induced TNFalpha production in human whole blood; type: functional, tissue-based
[25] = biological target: Cytochrome P450 2C19 (Homo sapiens, UniProt P33261); assay: Inhibition of CYP2C19; type: ADME
[26] = tested on: Liver microsomes; assay: Metabolic stability in human liver microsomes; type: ADME, Microsome
[27] = tested on: Rattus norvegicus; assay: Inhibition of disease progression in rat adjuvant-induced arthritis model assessed as paw swelling at 3 mg/kg, po qd; type: functional, organism-based; design: dose 3 mg/kg
How it was run: as §2

[28] = Protein binding in human; type: ADME, organism-based; conditions: in vivo, read-out: PB (converted)
[29] = biological target: Cytochrome P450 2D6 (Homo sapiens, UniProt P10635); assay: Inhibition of CYP2D6; type: ADME
[30] = species on record: Rattus norvegicus; assay: Inhibition of LPS-induced TNFalpha production in Lewis rat by ELISA; type: functional
How it was run: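 Rats dosed orally; two hours later LPS (10 µg, E. coli […]) in 1 mL PBS given IP. Dose–response used to derive oral ED₅₀.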

[31] = Aqueous solubility at pH 6.5; type: physicochemical; conditions: buffer
[32] = tested on: Liver microsomes; assay: Metabolic stability in rat liver microsomes; type: ADME, Microsome
[33] = tested on: Mus musculus; assay: Inhibition of LPS-induced TNFalpha production in mouse at 5 mg/kg, po administered 4 hrs before LPS challenge relative to control; type: functional
How it was run: (§4)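 Mice given 5 mg/kg orally, then LPS challenge after a 4 h or 24 h pre-dosing interval. Circulating TNFα reduction reported as percent versus vehicle, mean ± SD, n = 8 animals; Student's t-test.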

[34] = tested on: Serum; assay: Drug level in LPS challenged mouse serum at 5 mg/kg, po; type: ADME, organism-based; design: dose 5 mg/kg, route oral; conditions: in vivo, read-out: Drug uptake
How it was run: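 Serum drug concentration in mice measured in the LPS challenge study after 5 mg/kg oral dosing, 4 h or 24 h pre-dosing interval.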

[35] = tested on: Mus musculus; assay: Inhibition of LPS-induced TNFalpha production in mouse at 5 mg/kg, po administered 24 hrs before LPS challenge relative to control; type: functional, organism-based; design: dose 5 mg/kg
How it was run: as §4

Sequence of Tyrosine-protein kinase Lck (P06239 whole entry): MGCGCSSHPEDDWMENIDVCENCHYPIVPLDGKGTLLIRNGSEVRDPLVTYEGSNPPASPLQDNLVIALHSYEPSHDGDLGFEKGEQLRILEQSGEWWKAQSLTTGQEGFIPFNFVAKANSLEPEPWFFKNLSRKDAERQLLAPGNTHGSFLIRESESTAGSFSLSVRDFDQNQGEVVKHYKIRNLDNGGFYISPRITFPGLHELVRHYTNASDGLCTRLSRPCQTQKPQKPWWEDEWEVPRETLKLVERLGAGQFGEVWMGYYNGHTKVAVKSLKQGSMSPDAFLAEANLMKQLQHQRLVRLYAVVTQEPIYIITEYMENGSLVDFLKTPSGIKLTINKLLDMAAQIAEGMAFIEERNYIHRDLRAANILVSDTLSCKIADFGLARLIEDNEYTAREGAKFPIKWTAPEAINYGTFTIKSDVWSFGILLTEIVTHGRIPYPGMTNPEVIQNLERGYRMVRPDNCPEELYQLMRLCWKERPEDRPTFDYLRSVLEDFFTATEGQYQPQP
Sequence of Mitogen-activated protein kinase 14 (Q16539 whole entry): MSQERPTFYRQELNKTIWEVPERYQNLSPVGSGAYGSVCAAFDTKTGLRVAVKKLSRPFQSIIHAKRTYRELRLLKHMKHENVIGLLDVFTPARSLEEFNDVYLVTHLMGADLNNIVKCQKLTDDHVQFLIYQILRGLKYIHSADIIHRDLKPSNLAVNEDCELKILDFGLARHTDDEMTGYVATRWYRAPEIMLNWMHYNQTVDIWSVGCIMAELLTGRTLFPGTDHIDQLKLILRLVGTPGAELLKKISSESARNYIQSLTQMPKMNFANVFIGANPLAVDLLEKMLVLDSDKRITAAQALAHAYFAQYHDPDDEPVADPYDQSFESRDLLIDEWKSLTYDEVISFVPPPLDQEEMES
Sequence of Cytochrome P450 2C19 (P33261 whole entry): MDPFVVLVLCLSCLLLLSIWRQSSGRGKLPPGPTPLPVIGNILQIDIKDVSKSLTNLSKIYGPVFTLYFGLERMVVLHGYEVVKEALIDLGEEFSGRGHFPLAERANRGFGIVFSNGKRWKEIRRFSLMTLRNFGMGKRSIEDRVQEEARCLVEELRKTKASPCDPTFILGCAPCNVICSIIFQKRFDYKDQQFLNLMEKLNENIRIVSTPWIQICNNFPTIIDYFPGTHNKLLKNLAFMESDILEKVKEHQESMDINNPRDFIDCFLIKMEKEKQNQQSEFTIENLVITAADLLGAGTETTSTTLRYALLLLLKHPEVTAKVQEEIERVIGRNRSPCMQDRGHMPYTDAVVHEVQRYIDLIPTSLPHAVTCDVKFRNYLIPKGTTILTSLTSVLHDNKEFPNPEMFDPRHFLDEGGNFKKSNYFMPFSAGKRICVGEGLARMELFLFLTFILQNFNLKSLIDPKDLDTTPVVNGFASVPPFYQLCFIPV
Sequence of hERG (KCNH2) (Q12809 whole entry): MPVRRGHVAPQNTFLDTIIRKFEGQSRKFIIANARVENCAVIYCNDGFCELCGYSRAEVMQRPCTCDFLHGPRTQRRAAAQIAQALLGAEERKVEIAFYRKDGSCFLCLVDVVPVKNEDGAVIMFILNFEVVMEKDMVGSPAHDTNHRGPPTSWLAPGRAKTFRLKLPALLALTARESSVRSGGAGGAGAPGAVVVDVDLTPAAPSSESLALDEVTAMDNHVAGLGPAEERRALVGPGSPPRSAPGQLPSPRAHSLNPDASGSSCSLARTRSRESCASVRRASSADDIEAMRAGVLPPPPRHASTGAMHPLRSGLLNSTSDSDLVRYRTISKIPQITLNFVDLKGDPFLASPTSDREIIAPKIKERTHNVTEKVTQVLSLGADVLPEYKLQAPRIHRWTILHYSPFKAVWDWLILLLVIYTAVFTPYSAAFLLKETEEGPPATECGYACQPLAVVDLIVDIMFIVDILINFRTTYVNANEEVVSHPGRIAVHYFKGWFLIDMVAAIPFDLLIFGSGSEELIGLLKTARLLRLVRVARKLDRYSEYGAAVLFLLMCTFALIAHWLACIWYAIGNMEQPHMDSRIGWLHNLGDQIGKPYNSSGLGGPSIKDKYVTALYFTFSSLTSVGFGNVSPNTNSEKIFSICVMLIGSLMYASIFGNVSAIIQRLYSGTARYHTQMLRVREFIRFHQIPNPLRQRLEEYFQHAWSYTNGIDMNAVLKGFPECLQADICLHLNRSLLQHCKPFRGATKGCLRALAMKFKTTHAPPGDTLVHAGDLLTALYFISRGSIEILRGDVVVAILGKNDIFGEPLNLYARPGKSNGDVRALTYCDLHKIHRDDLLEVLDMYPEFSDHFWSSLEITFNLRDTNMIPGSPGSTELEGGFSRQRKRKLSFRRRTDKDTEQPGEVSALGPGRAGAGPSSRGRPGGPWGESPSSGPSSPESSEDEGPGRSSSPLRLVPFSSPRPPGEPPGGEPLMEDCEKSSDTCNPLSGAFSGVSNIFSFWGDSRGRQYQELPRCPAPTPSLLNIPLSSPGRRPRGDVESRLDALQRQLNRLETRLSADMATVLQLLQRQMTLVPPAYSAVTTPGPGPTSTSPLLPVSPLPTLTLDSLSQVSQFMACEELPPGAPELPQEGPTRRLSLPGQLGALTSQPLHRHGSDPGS
Sequence of Cytochrome P450 2D6 (P10635 whole entry): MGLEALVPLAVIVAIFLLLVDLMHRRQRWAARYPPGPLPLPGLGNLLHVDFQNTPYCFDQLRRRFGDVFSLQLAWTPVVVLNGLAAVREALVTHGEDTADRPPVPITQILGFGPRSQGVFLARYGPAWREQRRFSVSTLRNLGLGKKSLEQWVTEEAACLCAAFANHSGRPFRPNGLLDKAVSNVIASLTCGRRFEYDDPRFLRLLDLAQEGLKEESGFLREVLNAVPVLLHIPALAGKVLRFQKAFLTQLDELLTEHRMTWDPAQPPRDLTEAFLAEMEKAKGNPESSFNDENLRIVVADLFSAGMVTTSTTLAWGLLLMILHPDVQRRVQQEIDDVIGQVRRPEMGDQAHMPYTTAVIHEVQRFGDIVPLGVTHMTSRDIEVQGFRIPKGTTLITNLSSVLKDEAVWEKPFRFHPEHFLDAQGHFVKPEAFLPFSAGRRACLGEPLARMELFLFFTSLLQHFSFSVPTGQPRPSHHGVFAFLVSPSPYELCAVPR
Sequence of Cytochrome P450 3A4 (P08684 whole entry): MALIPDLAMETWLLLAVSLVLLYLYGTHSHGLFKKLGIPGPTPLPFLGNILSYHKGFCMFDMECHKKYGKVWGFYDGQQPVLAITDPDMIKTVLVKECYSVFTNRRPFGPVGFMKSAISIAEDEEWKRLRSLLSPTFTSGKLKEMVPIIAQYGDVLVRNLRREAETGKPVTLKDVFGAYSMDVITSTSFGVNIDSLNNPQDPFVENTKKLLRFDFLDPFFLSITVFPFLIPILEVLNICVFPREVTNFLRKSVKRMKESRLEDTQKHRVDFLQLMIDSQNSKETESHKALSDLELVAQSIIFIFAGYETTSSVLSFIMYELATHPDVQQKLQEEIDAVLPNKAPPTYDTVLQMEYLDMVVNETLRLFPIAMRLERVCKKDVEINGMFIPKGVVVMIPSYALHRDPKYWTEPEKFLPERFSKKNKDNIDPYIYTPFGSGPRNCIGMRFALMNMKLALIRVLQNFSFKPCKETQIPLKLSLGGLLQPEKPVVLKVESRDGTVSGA
Sequence of Cytochrome P450 2C9 (P11712 whole entry): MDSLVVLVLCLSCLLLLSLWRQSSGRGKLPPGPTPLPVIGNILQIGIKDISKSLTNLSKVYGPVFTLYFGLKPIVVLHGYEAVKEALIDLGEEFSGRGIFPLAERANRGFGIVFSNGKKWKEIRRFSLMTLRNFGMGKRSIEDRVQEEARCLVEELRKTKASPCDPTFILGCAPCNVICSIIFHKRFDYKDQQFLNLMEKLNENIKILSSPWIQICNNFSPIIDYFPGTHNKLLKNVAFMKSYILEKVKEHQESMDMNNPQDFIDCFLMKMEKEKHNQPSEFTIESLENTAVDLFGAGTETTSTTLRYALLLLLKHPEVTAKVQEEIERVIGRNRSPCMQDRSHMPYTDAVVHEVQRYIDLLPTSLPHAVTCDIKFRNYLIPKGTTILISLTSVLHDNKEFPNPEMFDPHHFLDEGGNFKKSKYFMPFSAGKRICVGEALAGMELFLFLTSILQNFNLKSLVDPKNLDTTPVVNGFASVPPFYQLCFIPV

Compound: Cc1cccc(Cl)c1NC(=O)c1cnc(NC2CC2)s1
IC50 [1]: 39 nM | IC50 [2]: 1500 nM | IC50 [3]: 0.14 µM

Compound: CC[C@@H](C)Nc1ncc(C(=O)Nc2cc(C(=O)NC)ccc2C)s1
bioavailability [4]: 75% | Cmax [5]: 8.7 µM | AUC(0-t) at 24 h [6]: 25 µM·h | half-life [7]: 108 min | IC50 [8]: 600 nM | concentration at 24 h [9]: 7.6 nM | inhibition in vivo at 0.3 mg/kg [10]: 46% | clearance [11]: 14.1 mL/min/kg | inhibition in vivo at 5 mg/kg [12]: 46% | Activity [13]: > 40 µM | IC50 [2]: 2.9 nM | Stability [14]: 0 nmol/min/mg | Activity [15]: > 40 µM | IC50 [16]: 99 nM | concentration at 18 h [17]: 16 nM | inhibition at 30 µM [18]: 7% | Papp [19]: 8.3 ×10⁻⁶ cm/s | Activity [20]: > 40 µM | Activity [21]: Active | concentration at 18 h [22]: 8.1 nM | Vd [23]: 1.8 L/kg | IC50 [24]: 54 nM | Activity [25]: > 40 µM | Stability [26]: 0 nmol/min/mg | Activity [27]: Active | fraction unbound [28]: 0.18 | Activity [29]: > 40 µM | ED50 [30]: 2 mg/kg | IC50 [3]: 22 µM | solubility [31]: 22 µg/mL (≈ 63.5 µM) | Stability [32]: 0 nmol/min/mg

Compound: CCNC(=O)c1ccc(C)c(NC(=O)c2sc(NCC)nc2C)c1
IC50 [1]: 330 nM

Compound: CCCNc1nc(C)c(C(=O)Nc2cc(C(=O)NCC)ccc2C)s1
IC50 [1]: 130 nM

Compound: CC[C@H](C)Nc1ncc(C(=O)Nc2cc(C(=O)NC)ccc2C)s1
inhibition in vivo at 5 mg/kg [33]: 69% | IC50 [2]: 4.1 nM | concentration [34]: 250 nM | IC50 [3]: > 50 µM

Compound: CNC(=O)c1ccc(C)c(N2Cc3nc(NC(C)C)sc3C2=O)c1
IC50 [1]: 110 nM

Compound: CCCNc1nc2c(s1)C(=O)N(c1cc(C(=O)NCC)ccc1C)C2
IC50 [1]: 160 nM

Compound: CCNc1ncc(C(=O)Nc2c(C)cccc2Cl)s1
IC50 [1]: 140 nM

Compound: CCCNc1nc2c(s1)C(=O)N(c1cc(C(=O)NC)ccc1C)C2
IC50 [1]: 270 nM

Compound: CNC(=O)c1ccc(C)c(N2Cc3nc(NC4CCCC4)sc3C2=O)c1
IC50 [1]: 110 nM

Compound: Cc1cccc(Cl)c1NC(=O)c1cnc(Nc2ccccc2)s1
IC50 [1]: 62 nM

Compound: Cc1ccc(C(=O)Nc2ccon2)cc1NC(=O)c1cnc(NC(C)C)s1
IC50 [2]: 1 nM

The remaining compounds from weak to strong by IC50 [1], led by results:

IC50 [1]: 36 nM | IC50 [3]: 3.31 µM
Compound: Cc1cccc(Cl)c1NC(=O)c1cnc(NC2CCC2)s1

IC50 [1]: 34 nM
Compound: CCNC(=O)c1ccc(C)c(N2Cc3nc(NC(C)C)sc3C2=O)c1
IC50 [2]: > 250 nM

IC50 [1]: 28 nM
Compound: CCCNc1ncc(C(=O)Nc2c(C)cccc2Cl)s1
IC50 [2]: > 2000 nM

IC50 [1]: 22 nM
Compound: CNC(=O)c1ccc(C)c(NC(=O)c2cnc(NCCOC)s2)c1
IC50 [2]: > 250 nM

IC50 [1]: 13 nM
Compound: Cc1cccc(Cl)c1NC(=O)c1cnc(NC(C)C)s1
IC50 [2]: 160 nM

IC50 [1]: 5.4 nM | IC50 [3]: 5.8 µM
Compound: Cc1ccc(C(=O)Nc2ccnn2C)cc1NC(=O)c1cnc(NC(C)C)s1
IC50 [2]: 6.4 nM

IC50 [1]: 4.5 nM | IC50 [3]: 4.8 µM
Compound: CCCNc1ncc(C(=O)Nc2cc(C(=O)NC)ccc2C)s1
IC50 [2]: 42 nM

IC50 [1]: 4.2 nM
Compound: Cc1ccc(C(=O)Nc2ccn[nH]2)cc1NC(=O)c1cnc(NC(C)C)s1
IC50 [2]: 7.9 nM

IC50 [1]: 4.1 nM
Compound: CCCNc1ncc(C(=O)Nc2cc(C(N)=O)ccc2C)s1
IC50 [2]: 23 nM

IC50 [1]: 3.5 nM | concentration [34]: 400 nM | IC50 [3]: > 50 µM
Compound: CNC(=O)c1ccc(C)c(NC(=O)c2cnc(NC(C)C)s2)c1
inhibition in vivo at 5 mg/kg [33]: 62% | IC50 [2]: 8.7 nM | Activity [35]: inactive

IC50 [1]: 3.4 nM | concentration [34]: 330 nM | IC50 [3]: > 50 µM
Compound: CCNC(=O)c1ccc(C)c(NC(=O)c2cnc(NC(C)C)s2)c1
inhibition in vivo at 5 mg/kg [33]: 68% | IC50 [2]: 11 nM

IC50 [1]: 3.2 nM | IC50 [3]: > 50 µM
Compound: Cc1ccc(C(N)=O)cc1NC(=O)c1cnc(NC(C)C)s1
IC50 [2]: 35 nM

IC50 [1]: 2 nM | IC50 [3]: 1.9 µM
Compound: CCCNc1ncc(C(=O)Nc2cc(C(=O)NCC)ccc2C)s1
IC50 [2]: 2.7 nM | Activity [35]: inactive
